This is an account of results in ChEMBL document CHEMBL2040835, “Disubstituted Bis-THF Moieties as New P2 Ligands in Nonpeptidal HIV-1 Protease Inhibitors” (ACS Med Chem Lett, 2011).

Some results are limits rather than exact numbers.

The subject of data set [1] is Human immunodeficiency virus 1. Kind of data set: Selectivity index, ratio of EC50 for Human immunodeficiency virus 1 isolate M3 expressing protease L10I, K20R, M36I, G48V, I62V, A71V, V82A, I93L mutant to EC50 for Human immunodeficiency virus 1 3B expressing wild-type protease. Type of data set: functional. In a few lines:
(§1)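 Fold change is the EC50 against the multi-PI-resistant mutant divided by the EC50 against wild-type HIV-1 IIIB. Both EC50s come from cell-based assays in MT4 cells run in quadruplicate.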

Data set [2] relates to Human immunodeficiency virus 1. The data set is described as follows: Antiviral activity against Human immunodeficiency virus 1 isolate M1 expressing protease L10I, M46I, I64V, I84V, L90M, I93L mutant infected in human MT4 cells. The class given is functional, organism-based. Particulars: Human immunodeficiency virus 1, isolate M1, MT4. Put shortly: (§2)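 Cell-based antiviral assay in MT4 cells infected with a multi-PI-resistant HIV-1 mutant carrying clinically observed primary protease mutations. EC50 determined, with all assays run in quadruplicate.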

The test system of data set [3] is Human immunodeficiency virus 1. Kind of data set: Antiviral activity against Human immunodeficiency virus 1 3B expressing wild-type protease infected in human MT4 cells in presence of 50% human serum. Type of data set: functional, organism-based. Put shortly: (§3)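 Cell-based antiviral assay in MT4 cells infected with wild-type HIV-1 IIIB, read as EC50. Run in quadruplicate. It was also repeated in the presence of 50% human serum as an indicator of plasma protein binding.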

The target in the next data set is Protease (Human immunodeficiency virus 1, UniProt Q9YQ12). The data set is described as follows: Inhibition of Human immunodeficiency virus 1 3B protease.
Data set [4] deals with Human immunodeficiency virus 1. The data set is described as follows: Selectivity index, ratio of EC50 for Human immunodeficiency virus 1 isolate M1 expressing protease L10I, M46I, I64V, I84V, L90M, I93L mutant to EC50 for Human immunodeficiency virus 1 3B expressing wild-type protease. The class given is functional. Put shortly:
as §1

The test system of data set [5] is Human immunodeficiency virus 1. The data set is described as follows: Antiviral activity against Human immunodeficiency virus 1 3B expressing wild-type protease infected in human MT4 cells. The class given is functional, organism-based. In a few lines: as §3
Data set [6] relates to Human immunodeficiency virus 1. Kind of data set: Antiviral activity against Human immunodeficiency virus 1 isolate M3 expressing protease L10I, K20R, M36I, G48V, I62V, A71V, V82A, I93L mutant infected in human MT4 cells. Type of data set: functional, organism-based. The following applies: Human immunodeficiency virus 1, isolate M3, MT4.
The subject of data set [7] is Human immunodeficiency virus 1. Kind of data set: Selectivity index, ratio of EC50 for Human immunodeficiency virus 1 isolate M2 expressing protease L10I, I13V, M46I, I50V, L63P, L76V mutant to EC50 for Human immunodeficiency virus 1 3B expressing wild-type protease. Type of data set: functional. In a few lines: as §1
Data set [8] is described as follows: Ratio of EC50 for Human immunodeficiency virus 1 3B expressing wild-type protease to IC50 for Human immunodeficiency virus 1 3B protease.
The subject of data set [9] is Human immunodeficiency virus 1. The data set is described as follows: Antiviral activity against Human immunodeficiency virus 1 isolate M2 expressing protease L10I, I13V, M46I, I50V, L63P, L76V mutant infected in human MT4 cells. The class given is functional, organism-based. Particulars: Human immunodeficiency virus 1, isolate M2, MT4. Put shortly: as §2
A short description of data set [10]: Cytotoxicity against human MT4 cells. Type of data set: cell-based.
A short description of data set [11]: Selectivity index, ratio of CC50 for human MT4 cells to EC50 for Human immunodeficiency virus 1 3B. The class given is toxicity, cell-based. In a few lines:
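Selectivity index is calculated as CC50 divided by EC50 against HIV-1 IIIB in the cell-based assay.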

Sequence of Protease (Q9YQ12 whole entry): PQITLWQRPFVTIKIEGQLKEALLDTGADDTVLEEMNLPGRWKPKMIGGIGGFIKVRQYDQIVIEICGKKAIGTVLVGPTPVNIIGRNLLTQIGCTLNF

As to `CC(C)CN(C[C@@H](O)[C@H](Cc1ccccc1)NC(=O)O[C@H]1CO[C@H]2OC[C@H](O)[C@H]21)S(=O)(=O)c1ccc(N)cc1`, the entries for the “Ratio EC50” value in data set [1], in data set [4] and in data set [7] were less than 0.1, 0.1 and 0.3, respectively. Further, the EC50 was 112 nM in data set [2]; 814 nM in data set [3]; 773 nM in data set [5]; 40.4 nM in data set [6]; 204 nM in [9]. The half-maximal inhibitory concentration (IC50) at Protease is 2.9 nM. Further, in data set [8], the Ratio is listed as 250.

As for `CNc1nc2ccc(S(=O)(=O)N(CC(C)C)C[C@@H](O)[C@H](Cc3ccccc3)NC(=O)O[C@H]3CO[C@H]4OC[C@H](OCCOC)[C@H]43)cc2o1`, the entries for the “Ratio EC50” value in [1], in [4] and in data set [7] were 0.5, 0.8 and 1.3, respectively. In addition, the half-maximal effective concentration (EC50) was determined as 6.9 nM in data set [2]; 24 nM in data set [3]; 8.6 nM in data set [5]; 4.3 nM in data set [6]; 10.8 nM in data set [9]. Besides, the CC50 in data set [10] was greater than 9800 nM. The molecule also showed a 50% inhibitory concentration (IC50) against Protease of 1.5 nM. Besides, the selectivity ratio in data set [11] is greater than 2000.
